A selection: hits, their analogues and other compounds. The true share with any hit is near 2.5%.
PAD4 FP inh: PAD4 (human) enzyme inhibition. inhibition, % at 6.36 µM. actives 0.41% (n = 330,000). recombinant PAD4, RCA probe fluorescence polarization. AID 485272;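 active = percent inhibition above a cutoff equal to the mean of all tested compounds plus 3 SD, cut at about 15% in these data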;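 note: 0% = PAD4 with RCA probe and DMSO and 100% = probe without PAD4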
PRMT1 FP inh: PRMT1 (human) inhibition, primary screen; Q99873; recombinant PRMT1, activity-based probe fluorescence polarization; inhibition, % at 2.79 µM; actives 1.3% (n = 370,000); AID 652257;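 active = inhibition above about 21% made by adding two undisclosed values, limit read from the data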
GSTO1 counter: counter-screen for RBBP9 inhibitors: inhibitors of human GSTO1; inhibition, % at 5.96 µM; actives 1.1% (n = 300,000); P78417; AID 1974; recombinant GSTO1, activity-based probe fluorescence polarization;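 active = inhibition above the campaign mean inhibition plus 3 SD, cut at about 35% in these data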;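 note: 0% = GSTO1-1 with DMSO and 100% = wells lacking GSTO1-1 enzyme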
Target sequence (P78417 whole entry, looked up): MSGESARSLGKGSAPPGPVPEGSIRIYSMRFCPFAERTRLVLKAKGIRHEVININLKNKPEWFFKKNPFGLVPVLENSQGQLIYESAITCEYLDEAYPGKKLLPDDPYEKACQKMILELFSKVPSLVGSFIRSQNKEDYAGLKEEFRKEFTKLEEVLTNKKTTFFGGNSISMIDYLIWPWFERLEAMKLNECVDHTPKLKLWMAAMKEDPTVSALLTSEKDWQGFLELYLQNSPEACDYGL
TDP2 inh: TDP2 (human) inhibition, absorbance primary screen; O95551; recombinant TDP2, T5PNP hydrolysis, p-nitrophenol absorbance 415 nm; inhibition, % at 12.8 µM; actives 0.34% (n = 370,000); AID 720702;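 active = inhibition above the mean of all tested compounds plus 3 SD, set per campaign, cut at about 25% in these data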;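 note: 0% = DMSO with enzyme and 100% = buffer with substrate but no TDP2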
Target sequence (O95551 whole entry, looked up): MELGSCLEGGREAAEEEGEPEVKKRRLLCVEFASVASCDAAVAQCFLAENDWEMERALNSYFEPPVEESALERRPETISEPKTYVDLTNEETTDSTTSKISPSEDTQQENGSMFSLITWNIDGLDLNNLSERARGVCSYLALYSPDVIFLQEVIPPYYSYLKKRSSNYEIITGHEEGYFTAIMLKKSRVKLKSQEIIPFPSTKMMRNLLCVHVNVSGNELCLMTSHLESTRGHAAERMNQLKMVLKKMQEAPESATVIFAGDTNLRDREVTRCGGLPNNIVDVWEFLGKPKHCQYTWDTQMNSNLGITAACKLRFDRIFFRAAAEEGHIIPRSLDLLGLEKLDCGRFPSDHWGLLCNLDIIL
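Material: recombinant human TDP2; quantity: TDP2 enzyme at 120 nM final; medium: Tris-HCl pH 7.5 with MgCl2; compound: single concentration, 12.8 µM nominal, with 1% DMSO; incubation: 2 h enzyme incubation at 37 °C; signal: epi absorbance; measure: percent inhibition; benchmarks: high control without enzyme, low control DMSO plus TDP2; repeats: singlicate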
CTSL1 counter: blocks F. hepatica cathepsin L1 in PFM18AAP counter-screen; recombinant F. hepatica cathepsin L1, Z-Leu-Arg-MCA fluorescence; inhibition, % at 5.96 µM; actives 0.49% (n = 300,000); AID 1906;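 active = inhibition above the mean of all tested compounds plus 3 SD, set per screening campaign, cut at about 17% in these data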;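 note: 0% = plate median of test compound wells and 100% = 1 µM Z-Phe-Ala-diazomethylketone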
PRMT1 confirm: PRMT1 (human) inhibition, FP confirmation | shares compounds with PRMT1 FP inh | recombinant His-PRMT1, activity-based probe fluorescence polarization | inhibition, % at 2.79 µM | actives 42% (n = 3,300) | AID 687036;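 active = mean inhibition across replicates above the hit cutoff derived for the earlier primary screen, cut at about 22% in these data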
* = called active by the depositor; x = not tested or not shown.

SMILES | PAD4 FP inh | PRMT1 FP inh | GSTO1 counter | TDP2 inh | CTSL1 counter | PRMT1 confirm
Cn1cccc1C(=O)N1CCN(S(=O)(=O)c2ccc(Cl)s2)CC1 | x | -1 | x | 7 | x | x
COc1cc(C[C@@H](C)[C@@H](C)Cc2ccc(O)c(OC)c2)ccc1O | 2 | 2 | x | 6 | x | x
CN(C)c1cc(N/N=C\c2ccccc2)nc(N(C)C)n1 | -6 | 2 | 7 | 4 | 0 | x
CC1(C)CC(=O)C(CS(=O)(=O)c2ccccc2)=C(O)C1 | -6 | 27* | 6 | -3 | -4 | 22*
Cc1ccc(/C=C2\CCCC3=C2NC(=S)NC3c2ccc(C)cc2)cc1 (centres undefined) | -6 | 45* | 6 | 3 | 7 | 35*
O=C(CCN1Cc2ccccc2C1)c1ccc2c(c1)OCCO2 | -5 | 26* | -4 | -2 | 4 | 22*
COc1cccc(C=NNc2nnc(NN=Cc3cccc(OC)c3OC)c3ccccc23)c1OC | x | -2 | x | 9 | x | x
O=C(Nc1nccs1)C1CC=CCC1 (centres undefined) | 1 | 3 | 4 | -15 | -3 | x
COc1ccc(N2CCCC2)c(NC(=O)c2ccc([N+](=O)[O-])o2)c1 | -17 | 39* | 16 | 3 | 2 | 3
C/C(=N\NC(=O)CSc1nnc(-c2ccccc2)n1-c1ccc(C)cc1)c1ccc(-c2ccccc2)cc1 | x | -3 | x | 5 | x | x
COC(=O)[C@@]12CCCCC3=C1N(CCC3)C(=O)[C@H]2CC(=O)NCc1ccc(C)o1 | x | -1 | x | 7 | x | x
CCOC(=O)CC(=O)CSCC(=O)Nc1ccc(C)cc1 | -5 | 40* | -8 | -14 | -5 | 32*
COc1ccccc1NS(=O)(=O)c1cc(N)ccc1N1CCCC1 | 1 | 7 | x | 1 | x | x
O=C1S/C(=C\C=C\c2ccco2)C(=O)N1c1ccc(O)cc1 | -9 | 31* | 24 | 7 | 5 | 4
CC1CC2=C(NC(=S)NC2c2ccccc2F)/C(=C/c2ccccc2F)C1 (centres undefined) | -11 | 49* | -19 | -1 | 2 | 10
COc1ccc(-c2noc(C3CCCN(C(=O)N[C@@H]4C[C@H]4c4ccccc4)C3)n2)cc1 (some centres undefined) | x | -3 | x | 9 | x | x
OCC(O)C(O)C(O)C(O)C1NCCS1 (centres undefined) | -1 | 32* | 5 | -11 | 4 | 16
CCCCCC(=O)Nc1ccc(-c2nnc3n2CCCCC3)cc1 | -3 | -1 | -3 | 10 | -2 | x
O=C(CN1C(=O)C2(OCCCO2)c2ccccc21)NCc1ccccc1Cl | x | -1 | x | 3 | x | x
O=C(CCNc1cccc(F)c1)c1cccc([N+](=O)[O-])c1 | -2 | 41* | -3 | 4 | -11 | 27*
CC(=O)Nc1ccc(-c2csc(NNC(=O)c3ccccc3)n2)cc1 | -5 | 26* | -10 | 4 | -1 | 0
COc1ccc(OC)c(C2CC(=O)N3CN(c4ccccc4)CSC3=C2C#N)c1 (centres undefined) | 1 | 7 | 13 | -2 | 4 | x
O=C(O)c1ccccc1NS(=O)(=O)c1ccc(N/N=C/c2cccc(O)c2O)c([N+](=O)[O-])c1 | x | 35* | x | 5 | x | 29*
COc1cc(C(=O)OCc2csc(CC(=O)Nc3cc(C)ccc3C)n2)ccc1OC(F)F | x | 1 | x | -8 | x | x
COc1ccccc1NC(=O)CSc1nc2c(sc3ccccc32)c(=O)n1CCN(C)C | 14 | 70* | 11 | 2 | 2 | 72*
SMILES | PAD4 FP inh | PRMT1 FP inh | GSTO1 counter | TDP2 inh | CTSL1 counter | PRMT1 confirm
COc1cc(/C=C/C(=O)OC[C@H]2O[C@H](OC3(CO)OC(CO)C(O)C3O)[C@H](O)[C@@H](O)[C@@H]2O)ccc1O (some centres undefined) | 0 | -3 | x | 8 | x | x
COC(=O)C[C@@H]1CC[C@H]2[C@@H](COc3ccc(NS(=O)(=O)c4ccccc4F)cc3C(=O)N2C)O1 | x | -2 | x | -3 | x | x
O=C1C2C3C=CC(C3=C3CCCCC3)C2C(=O)N1Cc1ccccc1 (centres undefined) | 7 | 36* | -2 | -10 | -3 | 3
CCOC(=O)c1cc(-c2ccc(F)cc2)n(CC(=O)NCc2cccnc2)c1C | 0 | 28* | 0 | 2 | 1 | 7
O=C(NCC(F)(F)F)c1ccc(S(=O)(=O)N2CCN(C(=O)C3CCCO3)CC2)cc1 (centres undefined) | -1 | 70* | x | 5 | x | 1
O=S1(=O)c2c(NCc3ccco3)cccc2Oc2ccccc2CN1Cc1cn(Cc2ccccc2C(F)(F)F)nn1 | x | 1 | x | 12 | x | x
Cc1ccc(C)c(CN2C(=O)CSc3ccc(C(=O)NCCN4CCOCC4)cc32)c1 | 2 | 1 | -4 | 0 | 10 | x
Cc1cccc(NC(=O)[C@H]2CC(=O)O[C@@H]2c2ccccc2)c1C | x | -1 | x | 3 | x | x
COC(=O)c1ccc2nc(-c3ccco3)c(Cc3cccc(Cl)c3)n2c1 | x | 25* | x | 13 | x | 8
COc1cc(C(=O)O/N=C2\C=CC(=O)C=C2C)cc(OC)c1OC | 3 | 7 | 1 | -2 | 2 | x
CC(C)c1nnc(SCC(=O)NCCC2=CCCCC2)n1N | 3 | 34* | -3 | -10 | -3 | 39*
O=C(c1ccccc1)c1ccc(O)cc1O | -6 | 73* | 0 | -13 | 3 | 42*
O=C(/C=C/c1ccccc1)CCN1CCOCC1 | x | 27* | x | 2 | x | 58*
COc1ccc(-c2nc3c(s2)CN(S(C)(=O)=O)CC3)cc1OC | x | 35* | x | -7 | x | 4
CC(COc1ccccc1)CN1CCC(C(O)(c2ccccc2)c2ccccc2)CC1 (centres undefined) | x | -1 | x | -5 | x | x
O=C1c2cccc3c(O)ccc(c23)C(=O)N1Cc1ccco1 | x | 158* | x | 0 | x | 169*
COc1ccc(CN2C(=O)[C@]3(NCCc4c3[nH]c3ccc(OC)cc43)c3cc(F)ccc32)cc1 | x | -8 | x | 1 | x | x
O=C(CCN1CCOCC1)c1ccc(N2CCCCC2)cc1 | -1 | 28* | x | -10 | x | -5
S=C(Nc1cccc(Cl)c1)OCCN1CCCC12CCC(c1ccccc1)CC2 (centres undefined) | x | 44* | x | 12 | x | 58*
Cc1ccc(NC(=O)C2CCN(c3nnc(-n4cccc4)s3)CC2)cc1C | x | -2 | x | -7 | x | x
COc1ccc2c(c(-c3ccccc3)cn2C)c1-c1ccccc1 | x | 9 | x | -4 | x | x
CN(Cc1ccco1)C(=O)CN1C(=O)C2(OCCCO2)c2ccccc21 | x | 0 | x | 4 | x | x
CCO[C@H]1OC(C(=O)N2CCN(Cc3ccc4c(c3)OCO4)CC2)=C[C@@H](c2csc3ccccc23)[C@@H]1CCCO | -3 | 96* | 4 | -10 | 0 | -1
CCCCCCC(=O)N=Nc1c(O)[nH]c2ccc([N+](=O)[O-])cc12 | -2 | -3 | 4 | 7 | 3 | x
O=C(O)C1Cc2ccccc2CN1C(=O)COc1ccc(Br)cc1 (centres undefined) | -4 | -3 | -1 | 4 | -1 | x
Cn1ncc2c1NC(c1ccc(F)cc1)SCC2=O (centres undefined) | x | 34* | x | 5 | x | 55*
CCOC(=O)c1c(-c2ccc(C)o2)csc1NC(=S)NC(=O)c1ccccc1Br | -4 | 55* | 0 | 1 | 4 | 1
C[C@@H]1CCN(C2CC2)S(=O)(=O)c2c(cccc2N2CC[C@@H](N(C)C)C2)O1 | x | 0 | x | 8 | x | x
